Activity calls are given as the source filed them. The rule behind the calls is not given here.
Columns and labels:
[1] = biological target: Low-density lipoprotein receptor (Homo sapiens) (UniProt P01130); experiment: Capability of derepressing the transcription of human Low density lipoprotein receptor promoter in the presence of 25-hydroxycholesterol in CHO cells by luciferase assay; NA= Not active within the test range 0-20 ug/mL; format: cell-based
In short: (§1)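 Stably transfected CHO clone S27/B30 (LDL receptor promoter fused to firefly luciferase), grown to confluence (2-3 days, 37 °C, 5% CO2). Then 24 h in serum-free assay medium (DMEM/Ham's F-12 3:1, 0.5% bovine albumin) with 25-hydroxycholesterol 0.5 μg/mL plus compound at 0.30-20 μg/mL from ethanol stock, triplicate wells. Lysate luciferase peak light per μg protein (Coomassie). EC30 = concentration giving 30% rise over control. MA = % specific induction at 20 μg/mL.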

[2] = organism: Mesocricetus auratus; experiment: Serum cholesterol level change relative to the control value (366(24)) in hamsters at a dose of 0.2% of diet for 1 week
[3] = test system: Cricetinae gen. sp.; experiment: Total serum cholesterol level with relative to the control value (366(24)) in hamsters at a dose of 0.2% of diet for 1 week; format: functional, Cricetulus griseus
[4] = biological target: Low-density lipoprotein receptor (Homo sapiens) (UniProt P01130); experiment: Capability of derepressing the transcription of human Low density lipoprotein receptor promoter in the presence of 25-hydroxycholesterol in CHO cells by luciferase assay; format: cell-based; in short: as §1
[5] = biological target: Low-density lipoprotein receptor (Homo sapiens) (UniProt P01130); experiment: Capability of derepressing the transcription of Low density lipoprotein receptor promoter in the presence of 25-hydroxycholesterol in CHO cells measured as maximum activity at 20 ug/mL; format: cell-based; in short: as §1
[6] = test system: CHO; experiment: Capability of derepressing the transcription of SV40 promoter in CHO cells by luciferase assay; NA= Not active within the test range 0-20 ug/mL; format: functional, cell-based; details: Cricetulus griseus
In short: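 Counter-screen in CHO clone SV40/LN9, with luciferase driven by the SV40 promoter. Confluent monolayers were given compound at 0.30-20 μg/mL for 24 h in serum-free albumin assay medium, triplicate wells. Lysates were read for luciferase peak luminescence, normalized to lysate protein.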

[7] = test system: Cricetinae gen. sp.; experiment: Total serum cholesterol level with relative to the control value (333(23)) in hamsters at a dose of 0.2% of diet for 1 week; format: functional, Cricetulus griseus
[8] = organism: Mesocricetus auratus; experiment: Serum cholesterol level change relative to the control value (333(23)) in hamsters at a dose of 0.2% of diet for 1 week
[9] = test system: CHO; experiment: In vitro [1-14C]-acetate]-cholesterol biosynthesis inhibition assay (14CACBI) in CHO cells; neg = Negative :no effect on biosynthesis of cholesterol; format: functional, cell-based; details: Cricetulus griseus
In short: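 Confluent CHO cells in replicate 100 mm dishes were held 20 h in assay medium without 25-hydroxycholesterol, with ethanol vehicle (0.5% v/v) or compound at 20 μg/mL. [1-14C]acetate was then added (final 1 μCi/mL) for 4 h more. Cells were scraped and sonicated, lipids separated, and the cholesterol band scraped and counted by scintillation.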

Chain of Low-density lipoprotein receptor (Homo sapiens) (P01130 whole entry, the tested form may be a part): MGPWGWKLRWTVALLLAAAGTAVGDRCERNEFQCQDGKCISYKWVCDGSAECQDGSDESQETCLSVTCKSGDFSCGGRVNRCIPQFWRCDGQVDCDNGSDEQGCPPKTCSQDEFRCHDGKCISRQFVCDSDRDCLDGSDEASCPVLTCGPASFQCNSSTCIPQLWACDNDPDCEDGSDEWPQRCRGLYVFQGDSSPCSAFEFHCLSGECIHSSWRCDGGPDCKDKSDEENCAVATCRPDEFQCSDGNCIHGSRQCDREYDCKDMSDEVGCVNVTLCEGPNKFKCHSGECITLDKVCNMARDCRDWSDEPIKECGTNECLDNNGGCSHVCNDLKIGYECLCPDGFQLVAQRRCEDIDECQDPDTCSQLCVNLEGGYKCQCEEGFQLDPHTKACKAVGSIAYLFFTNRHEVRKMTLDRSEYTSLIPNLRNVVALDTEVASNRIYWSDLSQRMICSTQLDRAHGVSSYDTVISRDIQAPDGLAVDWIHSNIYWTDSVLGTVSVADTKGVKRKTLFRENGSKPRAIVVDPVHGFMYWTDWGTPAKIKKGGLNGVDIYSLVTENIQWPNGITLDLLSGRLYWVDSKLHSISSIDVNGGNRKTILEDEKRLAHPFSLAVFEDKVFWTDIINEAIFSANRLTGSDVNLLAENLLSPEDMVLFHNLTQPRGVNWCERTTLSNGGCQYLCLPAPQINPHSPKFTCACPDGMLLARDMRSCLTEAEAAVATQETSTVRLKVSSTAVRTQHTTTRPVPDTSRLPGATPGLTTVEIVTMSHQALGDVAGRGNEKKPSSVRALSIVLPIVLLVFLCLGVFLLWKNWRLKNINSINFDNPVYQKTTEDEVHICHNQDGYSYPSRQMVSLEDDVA

Row | SMILES | EC30 [1] | EC30 [4] | MA [5] | Activity [6] | further results
1 | CC(C)CCC[C@@H](C)[C@H]1CC[C@H]2[C@@H]3CCC4[C@H](Cc5ccc(C=O)cc5)[C@H](O)CC[C@]4(C)[C@H]3CC[C@]12C (stereo partly specified) | inactive |  |  |  | 
2 | COc1ccc(C[C@H]2C3CC[C@H]4[C@@H]5CC[C@H]([C@H](C)CCCC(C)C)[C@@]5(C)CC[C@@H]4[C@@]3(C)CC[C@H]2O)cc1 (stereo partly specified) | inactive |  |  |  | 
3 | CC/C=C/C[C@H]1C2CC[C@H]3[C@@H]4CC[C@H]([C@H](C)CCCC(C)C)[C@@]4(C)CC[C@@H]3[C@@]2(C)CC[C@H]1O (stereo partly specified) | inactive |  |  |  | 
4 | CC(C)CCC[C@@H](C)[C@H]1CC[C@H]2[C@@H]3CCC4[C@H](Cc5cccc(I)c5)[C@H](O)CC[C@]4(C)[C@H]3CC[C@]12C (stereo partly specified) |  |  |  |  | MA [1]: inactive
5 | C=CC[C@@H]1[C@H]2CC[C@@H]3[C@H](CC[C@]4(C)[C@@H]([C@H](C)CCCC(C)C)CC[C@@H]34)[C@@]2(C)CC[C@@H]1O | inactive |  |  |  | 
6 | C#CC[C@H]1C2CC[C@H]3[C@@H]4CC[C@H]([C@H](C)CCCC(C)C)[C@@]4(C)CC[C@@H]3[C@@]2(C)CC[C@H]1O (stereo partly specified) | inactive |  |  |  | 
7 | CC(C)CCC[C@@H](C)[C@H]1CC[C@H]2[C@@H]3CC[C@H]4[C@H](Cc5ccccc5)C(=O)CC[C@]4(C)[C@H]3CC[C@]12C |  |  |  |  | Relative change [2]: -15%; Total cholesterol [3]: 312 mg/dL
8 | C=CC[C@H]1[C@H](O)CC[C@@]2(C)[C@@H]1CC[C@@H]1[C@@H]2CC[C@]2(C)[C@@H]([C@H](C)CCCC(C)C)CC[C@@H]12 | inactive |  |  |  | 
9 | CC(C)=CC[C@H]1C2CC[C@H]3[C@@H]4CC[C@H]([C@H](C)CCCC(C)C)[C@@]4(C)CC[C@@H]3[C@@]2(C)CC[C@H]1O (stereo partly specified) | inactive |  |  |  | 
10 | CC(C)CCC[C@@H](C)[C@H]1CC[C@H]2[C@@H]3CCC4[C@H](Cc5ccc(Cl)cc5)[C@H](O)CC[C@]4(C)[C@H]3CC[C@]12C (stereo partly specified) |  | 42 µM | 63% | inactive | 
11 | C=CC[C@@H]1C[C@@]2(C)C(CC[C@H]3[C@@H]4CC[C@H]([C@H](C)CCCC(C)C)[C@@]4(C)CC[C@@H]32)C[C@H]1O (stereo partly specified) | inactive |  |  |  | 
12 | C=C(Br)C[C@H]1C2CC[C@H]3[C@@H]4CC[C@H]([C@H](C)CCCC(C)C)[C@@]4(C)CC[C@@H]3[C@@]2(C)CC[C@H]1O (stereo partly specified) |  | 3.2 µM | 131% | inactive | 
13 | C/C=C\C[C@H]1C2CC[C@H]3[C@@H]4CC[C@H]([C@H](C)CCCC(C)C)[C@@]4(C)CC[C@@H]3[C@@]2(C)CC[C@H]1O (stereo partly specified) |  | 26 µM | 72% | inactive | 
14 | Cc1cccc(C[C@H]2C3CC[C@H]4[C@@H]5CC[C@H]([C@H](C)CCCC(C)C)[C@@]5(C)CC[C@@H]4[C@@]3(C)CC[C@H]2O)c1 (stereo partly specified) | inactive |  |  |  | 
15 | C=C(C)C[C@H]1C2CC[C@H]3[C@@H]4CC[C@H]([C@H](C)CC[C@@H](CC)C(C)C)[C@@]4(C)CC[C@@H]3[C@@]2(C)CC[C@H]1O (stereo partly specified) |  | 3.1 µM | 165% | inactive | Total cholesterol [7]: 196 mg/dL; Relative change [8]: -41%
16 | C=CC[C@@H]1C[C@@]2(C)C(CC[C@H]3[C@@H]4CC[C@H]([C@H](C)CCCC(C)C)[C@@]4(C)CC[C@@H]32)[C@H](CC=C)[C@@H]1O (stereo partly specified) | inactive |  |  |  | 
17 | C/C=C(\C)C[C@H]1C2CC[C@H]3[C@@H]4CC[C@H]([C@H](C)CCCC(C)C)[C@@]4(C)CC[C@@H]3[C@@]2(C)CC[C@H]1O (stereo partly specified) |  | 18 µM | 72% | inactive | 
18 | CC(C)CCC[C@@H](C)[C@H]1CC[C@H]2[C@@H]3CCC4[C@H](C/C=C/c5ccccc5)[C@H](O)CC[C@]4(C)[C@H]3CC[C@]12C (stereo partly specified) | inactive |  |  |  | 
19 | C=CC[C@@H]1C(=O)CC[C@]2(C)[C@H]3CC[C@]4(C)[C@@H]([C@H](C)CCCC(C)C)CC[C@H]4[C@@H]3CC[C@@H]12 | inactive |  |  |  | Relative change [2]: -27%; Total cholesterol [3]: 267 mg/dL
20 | CC(C)CCC[C@@H](C)[C@H]1CC[C@H]2[C@@H]3CCC4[C@H](Cc5ccc(Cl)c(Cl)c5)[C@H](O)CC[C@]4(C)[C@H]3CC[C@]12C (stereo partly specified) | inactive |  |  |  | 
21 | CC(C)CCC[C@@H](C)[C@H]1CC[C@H]2[C@@H]3CCC4[C@H](Cc5ccc(OCc6ccccc6)cc5)[C@H](O)CC[C@]4(C)[C@H]3CC[C@]12C (stereo partly specified) | inactive |  |  |  | 

Row | SMILES | EC30 [1] | EC30 [4] | MA [5] | Activity [6] | further results
22 | C=CC[C@H]1C2CC[C@H]3[C@@H]4CC[C@H]([C@H](C)CC[C@@H](CC)C(C)C)[C@@]4(C)CC[C@@H]3[C@@]2(C)CC[C@H]1O (stereo partly specified) |  | 8.2 µM | 95% | inactive | Total cholesterol [7]: 217 mg/dL; Relative change [8]: -35%
23 | CC(C)CCC[C@@H](C)[C@H]1CC[C@H]2[C@@H]3CCC4[C@H](Cc5ccc(CO)cc5)[C@H](O)CC[C@]4(C)[C@H]3CC[C@]12C (stereo partly specified) | inactive |  |  |  | 
24 | C=CC[C@@H]1C[C@H]2[C@@H]3CC[C@H]([C@H](C)CCCC(C)C)[C@@]3(C)CC[C@@H]2[C@@]2(C)CC[C@@H](O)CC12 (stereo partly specified) | inactive |  |  |  | 
25 | C=C(C)C[C@H]1C2CC[C@H]3[C@@H]4CC[C@H]([C@H](C)CCCC(C)C)[C@@]4(C)CC[C@@H]3[C@@]2(C)CC[C@H]1O (stereo partly specified) |  | 2.8 µM | 124% | inactive | 
26 | CC(C)CCC[C@@H](C)[C@H]1CC[C@H]2[C@@H]3CCC4[C@H](Cc5ccc(F)cc5F)[C@H](O)CC[C@]4(C)[C@H]3CC[C@]12C (stereo partly specified) | inactive |  |  |  | 
27 | CCCC[C@H]1C2CC[C@H]3[C@@H]4CC[C@H]([C@H](C)CCCC(C)C)[C@@]4(C)CC[C@@H]3[C@@]2(C)CC[C@H]1O (stereo partly specified) |  | 20 µM | 88% | inactive | 
28 | CC(C)CCC[C@@H](C)[C@H]1CC[C@H]2[C@@H]3CCC4[C@H](C/C=C/Cl)[C@H](O)CC[C@]4(C)[C@H]3CC[C@]12C (stereo partly specified) |  | 2 µM | 169% | inactive | Activity [9]: Negative; Total cholesterol [7]: 185 mg/dL; Relative change [8]: -44%
29 | CC(C)CCC[C@@H](C)[C@H]1CC[C@H]2[C@@H]3CCC4[C@H](Cc5ccc(C(F)(F)F)cc5)[C@H](O)CC[C@]4(C)[C@H]3CC[C@]12C (stereo partly specified) |  | 12 µM | 58% | inactive | 
30 | CC(C)CCC[C@@H](C)[C@H]1CC[C@H]2[C@@H]3CCC4[C@H](Cc5ccccc5F)[C@H](O)CC[C@]4(C)[C@H]3CC[C@]12C (stereo partly specified) | inactive |  |  |  | 
31 | CC(C)CCC[C@@H](C)[C@H]1CC[C@H]2[C@@H]3CCC4[C@H](Cc5ccc(C#N)cc5)[C@H](O)CC[C@]4(C)[C@H]3CC[C@]12C (stereo partly specified) |  | 9.9 µM | 55% | inactive | 
32 | COC(=O)c1ccc(C[C@H]2C3CC[C@H]4[C@@H]5CC[C@H]([C@H](C)CCCC(C)C)[C@@]5(C)CC[C@@H]4[C@@]3(C)CC[C@H]2O)cc1 (stereo partly specified) |  | 14 µM | 48% | inactive | 
33 | C=C[C@H]1C2CC[C@H]3[C@@H]4CC[C@H]([C@H](C)CCCC(C)C)[C@@]4(C)CC[C@@H]3[C@@]2(C)CC[C@H]1O (stereo partly specified) | inactive |  |  |  | 
34 | CC(C)CCC[C@@H](C)[C@H]1CC[C@H]2[C@@H]3CCC4[C@H](Cc5cccc(F)c5)[C@H](O)CC[C@]4(C)[C@H]3CC[C@]12C (stereo partly specified) | inactive |  |  |  | 
35 | CC(C)CCC[C@@H](C)[C@H]1CC[C@H]2[C@@H]3CCC4[C@H](Cc5cccc(F)c5F)[C@H](O)CC[C@]4(C)[C@H]3CC[C@]12C (stereo partly specified) | inactive |  |  |  | 
36 | CC(C)CCC[C@@H](C)[C@H]1CC[C@H]2[C@@H]3CCC4[C@H](Cc5ccc(F)cc5)[C@H](O)CC[C@]4(C)[C@H]3CC[C@]12C (stereo partly specified) |  | 17 µM | 80% | inactive | Relative change [2]: -50%; Total cholesterol [3]: 181 mg/dL
37 | C=C(Cl)C[C@H]1C2CC[C@H]3[C@@H]4CC[C@H]([C@H](C)CCCC(C)C)[C@@]4(C)CC[C@@H]3[C@@]2(C)CC[C@@H]1O (stereo partly specified) | inactive |  |  |  | 
38 | CC(C)CCC[C@@H](C)[C@H]1CC[C@H]2[C@@H]3CC[C@H]4CC(=O)CC[C@]4(C)[C@H]3CC[C@]12C | inactive |  |  |  | 
39 | C=CC[C@H]1C2CC[C@H]3[C@@H]4CC[C@H]([C@H](C)CCCC(C)(C)O)[C@@]4(C)CC[C@@H]3[C@@]2(C)CC[C@H]1O (stereo partly specified) |  | 9.4 µM | 111% |  | 
40 | C=CC[C@H]1C[C@H]2[C@@H]3CC[C@H]([C@H](C)CCCC(C)C)[C@@]3(C)CC[C@@H]2[C@@]2(C)CC[C@@H](O)CC12 (stereo partly specified) | inactive |  |  |  | 
41 | CC(C)CCC[C@@H](C)[C@H]1CC[C@H]2[C@@H]3CCC4[C@H](Cc5ccc(C(=O)O)cc5)[C@H](O)CC[C@]4(C)[C@H]3CC[C@]12C (stereo partly specified) | inactive |  |  |  | 
42 | CC(C)CCC[C@@H](C)[C@H]1CC[C@H]2[C@@H]3CCC4[C@H](C/C=C/CO)[C@H](O)CC[C@]4(C)[C@H]3CC[C@]12C (stereo partly specified) | inactive |  |  |  | 

From ChEMBL document CHEMBL1128436, “Synthesis and biological evaluation of a new series of sterols as potential hypocholesterolemic agents” (1995)
